Test results taken from ChEMBL document CHEMBL1123247, “Nucleoside conjugates. 7. Synthesis and antitumor activity of 1-beta-D-arabinofuranosylcytosine conjugates of ether lipids” (J Med Chem, 1986).
Where “and” joins values, the source holds several entries; their conditions need not be identical. Identical values can stand only once.

Legend:
P388 [1] = test: Antitumor activity was determined against the ip implanted P388 leukemia in mice by percent increase in life span at 60 mg/kg (1-5qd treatment schedule) dosage; type: functional, Mus musculus; settings: route intraperitoneal
Outline: (§1)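 DBA/2J mice, 23-33 g, in groups of 6, were inoculated ip with 1×10^6 P388 cells on day 0. Dosing was ip from 24 h on the stated schedules, in 0.9% NaCl with 0.5% Tween-80 (sonicated solution or suspension). Survival was followed daily until death or 45 days. Median T/C was calculated from survivors per NCI protocols, with ILS = (T/C − 1) × 100.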

P388 [2] = test: Antitumor activity was determined against the ip implanted P388 leukemia in mice by percent median survival rate (treated/control) at 133 mg/kg (treatment of 1,5,9qd schedule) dosage; >45.0/11.5; type: functional, Mus musculus; settings: route intraperitoneal
P388 [3] = test: Antitumor activity was determined against the ip implanted P388 leukemia in mice by percent median survival rate (treated/control) at 300 mg/kg (1 qd treatment schedule) dosage; >45.0/11.0; type: functional, Mus musculus; settings: route intraperitoneal
P388 [4] = test: Antitumor activity was determined against the ip implanted P388 leukemia in mice by 45-day survivors in mice at 300 mg/kg (1 qd treatment schedule) dosage; type: functional, Mus musculus; settings: route intraperitoneal; outline: as §1
P388 [5] = test: Antitumor activity was determined against the ip implanted P388 leukemia in mice by 45-day survivors in mice at 60 mg/kg (1-5qd treatment schedule) dosage; type: functional, Mus musculus; settings: route intraperitoneal; outline: as §1
P388 [6] = test: Antitumor activity was determined against the ip implanted P388 leukemia in mice by percent median survival rate (treated/control) at 60 mg/kg (1-5qd treatment schedule) dosage; >45.0/11.5; type: functional, Mus musculus; settings: route intraperitoneal
P388 [7] = test: Antitumor activity against ip implanted P388 leukemia in mice expressed as active dose range (1,5,9qd treatment schedule) required to produce increase in life span by >25% was determined; Range is 100-167; type: functional, Mus musculus
Outline: (§2)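 P388 leukemia: 1 × 10^6 cells were given ip on day 0 to DBA/2J mice, groups of 6 (23-33 g). Treatment was ip from 24 h after inoculation, vehicle 0.9% NaCl with 0.5% Tween-80. Mice were observed daily until death or 45 days. Median survival T/C was calculated from survivors per NCI protocols, and ILS = (T/C − 1) × 100. Active range means doses giving ILS ≥25%; optimal dose means greatest ILS.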

P388 [8] = test: Antitumor activity against ip implanted P388 leukemia in mice expressed as active dose range (1-5qd treatment schedule) required to produce increase in life span by >25% was determined; Range is 40-80; type: functional, Mus musculus; outline: as §2
P388 [9] = test: Antitumor activity was determined against the ip implanted P388 leukemia in mice by change in […] at 133 mg/kg (treatment of 1,5,9qd schedule) dosage; type: functional, Mus musculus; settings: route intraperitoneal
Outline: (§3)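 P388 leukemia, 1×10^6 cells implanted ip on day 0 into DBA/2J mice, groups of 6 (wt 23-33 g). Dosing ip started 24 h post-inoculation, vehicle 0.9% NaCl containing 0.5% Tween-80. Animals were observed daily until death or 45 days. Outputs were weight change, median survival T/C from survivors per NCI protocols, and %ILS = (T/C − 1) × 100.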

P388 [10] = test: Antitumor activity was determined against the ip implanted P388 leukemia in mice by change in […] at 300 mg/kg (1 qd treatment schedule) dosage; type: functional, Mus musculus; settings: route intraperitoneal; outline: as §3
P388 [11] = test: Antitumor activity was determined against the ip implanted P388 leukemia in mice by change in […] at 60 mg/kg (1-5qd treatment schedule) dosage; type: functional, Mus musculus; settings: route intraperitoneal; outline: as §3
P388 [12] = test: Antitumor activity was determined against the ip implanted P388 leukemia in mice by percent increase in life span at 133 mg/kg (treatment of 1,5,9qd schedule) dosage; type: functional, Mus musculus; settings: route intraperitoneal; outline: as §1
P388 [13] = test: Antitumor activity was determined against the ip implanted P388 leukemia in mice by range in survival days at 300 mg/kg (1 qd treatment schedule) dosage; Range is 39->45; type: functional, Mus musculus; settings: route intraperitoneal
P388 [14] = test: Antitumor activity was determined against the ip implanted P388 leukemia in mice by 45-day survivors in mice at 133 mg/kg (treatment of 1,5,9qd schedule) dosage; type: functional, Mus musculus; settings: route intraperitoneal; outline: as §1
P388 [15] = test: Antitumor activity was determined against the ip implanted P388 leukemia in mice by percent increase in life span at 300 mg/kg (1 qd treatment schedule) dosage; type: functional, Mus musculus; settings: route intraperitoneal; outline: as §1
P388 [16] = test: Antitumor activity against the ip implanted P388 leukemia in mice expressed as optimal dose (1,5,9qd treatment schedule) required to produce greatest increase in life span was determined; type: functional, Mus musculus; design: unit: mg/kg; outline: as §2
P388 [17] = test: Antitumor activity against the ip implanted P388 leukemia in mice expressed as optimal dose (1-5qd treatment schedule) required to produce greatest increase in life span was determined; type: functional, Mus musculus; design: unit: mg/kg; outline: as §2
P388 [18] = test: Antitumor activity against the ip implanted P388 leukemia in mice expressed as optimal dose (1 qd treatment schedule) required to produce greatest increase in life span was determined; type: functional, Mus musculus; outline: as §2
P388 [19] = test: Antitumor activity against ip implanted P388 leukemia in mice expressed as active dose range (1 qd treatment schedule) required to produce increase in life span by >25% was determined; Range is 200-400; type: functional, Mus musculus; outline: as §2
L1210 [20] = test: Antitumor activity was determined against the ip implanted L1210 leukemia in mice by range in survival days at 131 and 258 mg/kg (treatment of 1qd schedule) dosage; Range is 8-9; type: functional, Mus musculus; settings: route intraperitoneal
Outline: (§4)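 DBA/2J mice, 23-28 g, in groups of 6, were inoculated ip with 1×10^6 L1210 cells on day 0. Dosing was ip starting 24 h later on the stated daily schedules. Conjugates were given as sonicated solutions and reference prodrugs as suspensions in 0.9% NaCl with 0.5% Tween-80. Mice were observed daily until death or 45 days. Median survival T/C was calculated from survivors per NCI protocols.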

L1210 [21] = test: Antitumor activity was determined against the ip implanted L1210 leukemia in mice by range in survival days at 26 and 51 mg/kg (treatment of 1-5qd schedule) dosage; Range is 11-12; type: functional, Mus musculus; settings: route intraperitoneal; outline: as §4
L1210 [22] = test: Antitumor activity against the ip implanted L1210 leukemia in mice expressed as optimal dose (1-5qd treatment schedule) required to produce greatest increase in life span was determined; type: functional, Mus musculus
Outline: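 DBA/2J mice, groups of 6 (23-28 g), were inoculated ip with 1 × 10^6 L1210 cells on day 0. Dosing was ip from 24 h, in 0.9% NaCl with 0.5% Tween-80 (sonicated solution or suspension). Mice were observed daily until death or day 45. Median survival T/C followed NCI protocols, and ILS = (T/C − 1) × 100. Active range means doses giving ILS ≥25%; optimal dose means greatest ILS.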

L1210 [23] = test: Antitumor activity was determined against the ip implanted L1210 leukemia in mice by change in […] at 131 and 258 mg/kg (treatment of 1qd schedule) dosage; type: functional, Mus musculus; settings: route intraperitoneal
Outline: (§5)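 DBA/2J mice, 6 per group (wt 23-28 g), inoculated ip with 1×10^6 L1210 cells on day 0. Treatment was given ip in 0.9% NaCl with 0.5% Tween-80, starting 24 h later. Weight change was taken on day 8. Mice were observed daily until death or 45 days. Median survival T/C and %ILS = (T/C − 1) × 100 came from survivors per NCI protocols, and 45-day survivors were counted.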

L1210 [24] = test: Antitumor activity was determined against the ip implanted L1210 leukemia in mice by change in […] at 26 and 51 mg/kg (treatment of 1-5qd schedule) dosage; type: functional, Mus musculus; settings: route intraperitoneal; outline: as §5
L1210 [25] = test: Antitumor activity was determined against the ip implanted L1210 leukemia in mice by 45-day survivors in mice at 131 and 258 mg/kg (treatment of 1qd schedule) dosage; type: functional, Mus musculus; settings: route intraperitoneal
Outline: (§6)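 DBA/2J mice in groups of 6 (wt 23-28 g) were inoculated ip with 1×10^6 L1210 cells on day 0. Dosing was ip from 24 h, in 0.9% NaCl with 0.5% Tween-80 (conjugates sonicated), across a range of doses. Mice were observed daily until death or 45 days. Median T/C was computed from survivors per NCI protocols, and ILS = (T/C − 1)×100.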

L1210 [26] = test: Antitumor activity was determined against the ip implanted L1210 leukemia in mice by 45-day survivors in mice at 26 and 51 mg/kg (treatment of 1-5qd schedule) dosage; type: functional, Mus musculus; settings: route intraperitoneal; outline: as §6
L1210 [27] = test: Antitumor activity was determined against the ip implanted L1210 leukemia in mice by percent increase in life span at 131 and 258 mg/kg (treatment of 1qd schedule) dosage; type: functional, Mus musculus; settings: route intraperitoneal; outline: as §6
L1210 [28] = test: Antitumor activity was determined against the ip implanted L1210 leukemia in mice by percent increase in life span at 26 and 51 mg/kg (treatment of 1-5qd schedule) dosage; type: functional, Mus musculus; settings: route intraperitoneal; outline: as §6
L1210 [29] = test: Antitumor activity was determined against the ip implanted L1210 leukemia in mice by median survival time at 131 adn 258 mg/kg (treatment of 1qd schedule) dosage; 8.0/8.0; settings: route intraperitoneal
L1210 [30] = test: Antitumor activity was determined against the ip implanted L1210 leukemia in mice by median survival time at 26 and 51 mg/kg (treatment of 1-5qd schedule) dosage; 11.0/8.0; settings: route intraperitoneal

SMILES: CCCCCCCCCCCCCCCC(=O)OCC(COP(=O)(O)OP(=O)(O)OC[C@H]1O[C@@H](n2ccc(N)nc2=O)[C@@H](O)[C@@H]1O)OC(=O)CCCCCCCCCCCCCCC (mixture of isomers)
- ILS (P388 [1]): >291
- T/C (P388 [2]): >45%
- T/C (P388 [3]): >45%
- Survivors (P388 [4]): 4
- Survivors (P388 [5]): 6
- T/C (P388 [6]): >45%
- Active dose range (P388 [7]): 100 mg/kg/day
- Active dose range (P388 [8]): 40 mg/kg/day
- Weight change (P388 [9]): 0.37 g mouse-1
- Weight change (P388 [10]): -1.7 g mouse-1
- Weight change (P388 [11]): -3.27 g mouse-1
- ILS (P388 [12]): >291
- Range (P388 [13]): 39
- Survivors (P388 [14]): 6
- ILS (P388 [15]): >309
- Optimal dose (P388 [16]): 133 mg
- Optimal dose (P388 [17]): 60 mg
- Optimal dose (P388 [18]): 300 mg/kg/day
- Active dose range (P388 [19]): 200 mg/kg/day

SMILES: CCCCCCCCCCCCCCCCOCC(COP(=O)(O)O)OC(=O)CCCCCCCCCCCCCCC.Nc1ccn([C@@H]2O[C@H](COP(=O)(O)O)[C@@H](O)[C@@H]2O)c(=O)n1 (racemic)
- Range (L1210 [20]): 8
- Range (L1210 [21]): 11
- Optimal dose (L1210 [22]): 26 mg and 51 mg
- Weight change (L1210 [23]): -0.8 g mouse-1
- Weight change (L1210 [24]): 1.1 g mouse-1
- Survivors (L1210 [25]): 0
- Survivors (L1210 [26]): 0
- ILS (L1210 [27]): 0
- ILS (L1210 [28]): 38
- median survival time (L1210 [29]): 8 days
- median survival time (L1210 [30]): 11 days
